Experimental data as given in ChEMBL document CHEMBL5029154, “Design, Synthesis, and Biological Evaluation of Organic Nitrite (NO2-) Donors as Potential Anticerebral Ischemia Agents” (J Med Chem, 2021).
In brackets after ≈: the same amount, converted by molar mass. Activity calls are given as the source filed them. No cut-off for these calls is given here.

Key:
[1] = Photostability of the compound under light at 200 uM measured after 24 hrs by HPLC analysis; assay type: physicochemical
[2] = Drug metabolism assessed as nitric oxide release in presence of bovine plasma at 200 uM measured after 1 hr by Griess reagent based assay; assay type: ADME, cell-free, Bos taurus; settings: cattle
[3] = Stability of the compound in pH 6 phosphate buffer assessed as half life at 200 uM measured after 24 hrs by HPLC analysis; assay type: physicochemical; settings: phosphate buffer pH 6, pH 6
[4] = tested on: Rattus norvegicus; experiment: Neuroprotective activity against middle cerebral artery occlusion-induced ischemia-reperfusion injury Sprague-Dawley rat model assessed as decrease in brain infarct volume at 95 to 9500 microg/kg, iv treated immediately reperfusion measured after 24 hrs; assay type: functional, organism-based; settings: dose 95-9500 µg/kg
Procedure, shortened: (§1)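 Male SD rats (12 weeks, 200–220 g; N = 8/group) underwent MCAO under […] (350 mg/kg) using a nylon intraluminal suture for 2 h, then reperfusion. Compound (95, 950 or 9500 μg/kg) was given iv immediately after reperfusion; where used, PTIO 1 mg/kg iv was given 30 min before. At 24 h, blinded scoring covered Longa neurological deficit, TTC infarct area/whole area, and edema from wet/dry brain weight (105 °C, 24 h).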

[5] = tested on: Rattus norvegicus; experiment: Neuroprotective activity against middle cerebral artery occlusion-induced ischemia-reperfusion injury Sprague-Dawley rat model assessed as increase in Ki67+ cells in cerebral ischemic penumbra at 95 to 950 microg/kg, iv treated immediately reperfusion measured after 24 hrs by immunofluoresence assay; assay type: functional, organism-based; settings: dose 95-950 µg/kg
[6] = tested on: Cortical neurone; experiment: Effect on Nrf2 mRNA transcript level in OGD/R-induced rat primary cortical neuron pretreated at 1.8 uM for 24 hrs followed by subjected to OGD for 2 hrs measured after 24 hrs under normoxic condition by RT-qPCR analysis; assay type: functional, tissue-based
Procedure, shortened: (§2)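 Primary rat cortical neurons were pretreated with 1.8 μM compound for 24 h, given 2 h OGD, then 24 h normoxic culture. Nrf2, HO-1 and NQO1 mRNA were measured by RT-qPCR. Cytoplasmic and nuclear protein (30 μg/lane) were blotted for Nrf2, with lamin A and β-actin as references, and quantified by densitometry as the nuclear:cytoplasmic ratio. Three independent experiments, mean ± SD.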

[7] = tested on: Cortical neurone; experiment: Neuroprotective activity against in OGD/R-induced rat cortical neuron cytotoxicity assessed as decrease in cell viability pretreated at 1.8 uM for 24 hrs followed by subjected to OGD for 2 hrs measured after 24 hrs under normoxic condition by MTT assay; assay type: functional, tissue-based
Procedure, shortened: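 Primary rat cortical neurons from enzymatically digested cortex, plated on poly-lysine in DMEM/10% FBS for 4 h. Pretreated 24 h in neuron basal medium with 2% B27, then glucose/FBS-free DMEM at 1% O2. Returned to 10% FBS DMEM under normoxia for 24 h. Viability by MTT; three independent experiments, mean SD.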

[8] = GSH reactivity assessed as reaction rate measured at 32 equiv of GSH upto 24 hrs by HPLC analysis; assay type: ADME
[9] = Neuroprotective activity against in OGD/R-induced rat cortical neuron apoptosis assessed as early apoptotic cells pretreated at 1.8 uM for 24 hrs followed by subjected to OGD for 2 hrs measured after 24 hrs under normoxic condition by PI/FITC-H staining based flow cytometry (reference value: 58.46%); assay type: functional, Cortical neurone
[10] = Solubility of compound in water; assay type: physicochemical
[11] = Neuroprotective activity against in OGD/R-induced rat cortical neuron apoptosis assessed as necrotic cells pretreated at 1.8 uM for 24 hrs followed by subjected to OGD for 2 hrs measured after 24 hrs under normoxic condition by PI/FITC-H staining based flow cytometry (reference value: 3.68%); assay type: functional, Cortical neurone
[12] = Stability of the compound in pH 7.4 saline assessed as half life at 200 uM measured after 24 hrs by HPLC analysis; assay type: physicochemical; settings: saline pH 7.4, pH 7.4
[13] = tested on: Rattus norvegicus; experiment: In vivo activation of Nrf2 middle cerebral artery occlusion-induced ischemia-reperfusion injury Sprague-Dawley rat model assessed as phosphorylation at 950 microg/kg, iv treated immediately reperfusion measured after 24 hrs; assay type: functional, organism-based; settings: dose 950.0 µg/kg
Procedure, shortened: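 Paraffin sections (3 μm) from MCAO rats were immunostained with anti-phospho-Nrf2 (1:100) and DAB, then scored blinded by average optical density over five fields per sample.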

[14] = tested on: Cortical neurone; experiment: Induction of HO-1 mRNA transcript level in OGD/R-induced rat primary cortical neuron pretreated at 1.8 uM for 24 hrs followed by subjected to OGD for 2 hrs measured after 24 hrs under normoxic condition by RT-qPCR analysis; assay type: functional, tissue-based; procedure, shortened: as §2
[15] = GSH reactivity assessed as reaction rate measured at 4 equiv of GSH upto 24 hrs by HPLC analysis; assay type: ADME
[16] = Neuroprotective activity against in OGD/R-induced rat cortical neuron apoptosis assessed as late apoptotic cells pretreated at 1.8 uM for 24 hrs followed by subjected to OGD for 2 hrs measured after 24 hrs under normoxic condition by PI/FITC-H staining based flow cytometry (reference value: 6.31%); assay type: functional, Cortical neurone
[17] = tested on: Cortical neurone; experiment: Neuroprotective activity against in OGD/R-induced Sprague-Dawley rat cortical neuron injury assessed as cell viability pretreated at 1.8 uM for 24 hrs followed by subjected to OGD for 2 hrs measured after 24 hrs under normoxic condition; assay type: functional, tissue-based
Procedure, shortened: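 Cortical neurons were isolated from SD rat cortex by enzymatic digestion, plated on poly-lysine in 10% FBS DMEM, and pretreated 24 h at 1.8 μM in basal medium with 2% B27. OGD was run in glucose/FBS-free DMEM under 1% O₂, followed by 24 h reoxygenation in 10% FBS DMEM. Viability was read by MTT; apoptosis was also assessed. Three independent experiments.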

[18] = Stability of the compound in rat plasma assessed as half life at 200 uM measured after 24 hrs by HPLC analysis; assay type: ADME, cell-free
[19] = tested on: Rattus norvegicus; experiment: Neuroprotective activity against middle cerebral artery occlusion-induced ischemia-reperfusion injury Sprague-Dawley rat model assessed as decrease in neurologic deficit scores at 95 to 9500 microg/kg, iv treated immediately reperfusion in presence of PTIO measured after 24 hrs; assay type: functional, organism-based; settings: dose 95-9500 µg/kg; procedure, shortened: as §1
[20] = Drug metabolism in Sprague-Dawley rat assessed as peak nitrite release in plasma at 10 mg/kg, iv measured upto 120 mins by ion chromatography; assay type: ADME, organism-based; settings: in vivo, 2 h
Procedure, shortened: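 Male SD rats (N = 3/group) received a single iv dose. Plasma was sampled at 2, 5, 15, 30, 60, 90 and 120 min. Nitrite was quantified by ion chromatography. Values are mean ± SD.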

[21] = tested on: Cortical neurone; experiment: Neuroprotective activity against in OGD/R-induced rat cortical neuron cytotoxicity assessed as activation of NO/cGMP/PKG pathway by measuring increase in PKG expression pretreated at 1.8 uM for 24 hrs followed by subjected to OGD for 2 hrs measured after 24 hrs under normoxic condition in presence of NS2028 by Western blot analysis; assay type: functional, tissue-based
[22] = tested on: HUVEC; experiment: Angiogenesis activity in HUVEC cells assessed as increase in tube formation at 1.8 uM measured after 8 hrs in presence of NS2028 by inverted microscopy; assay type: functional, cell-based; settings: Homo sapiens
Procedure, shortened: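 Early-passage HUVECs (passages 2–6), grown in DMEM with 10% FBS, glutamine, pyruvate and antibiotics, were seeded at 8 × 10⁴ cells/well on Matrigel. They were exposed to vehicle or compound for 8 h at 37 °C, 5% CO₂. Tubes were counted under an inverted microscope.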

[23] = tested on: Cortical neurone; experiment: Neuroprotective activity against in OGD/R-induced rat cortical neuron cytotoxicity assessed as activation of NO/cGMP/PKG pathway by measuring increase in cGMP level pretreated at 1.8 uM for 24 hrs followed by subjected to OGD for 2 hrs measured after 24 hrs under normoxic condition by ELISA; assay type: functional, tissue-based

O=C(/C(=C/c1ccccc1)C[N+](=O)[O-])c1ccccc1
Stability [1]: Stable | Drug metabolism [2]: Metabolite_Detected | half-life at 200 µM [3]: 1.1 h | Activity [4]: Active | Activity [5]: Active | Activity [6]: inactive | Activity [7]: Active | Activity [8]: 0.056 h⁻¹ | Activity [9]: 7.21% | solubility [10]: 33.2 µg/mL (≈ 124 µM) | Activity [11]: 1.28% | half-life at 200 µM [12]: 38.5 h | Activity [13]: Active | Activity [14]: Active | Activity [15]: 0.0299 h⁻¹ | Activity [16]: 1.72% | Activity [17]: Active | half-life at 200 µM [18]: 5.3 h | Activity [19]: inactive | Drug metabolism [20]: Metabolite_Detected | Activity [21]: inactive | Activity [22]: inactive | Activity [23]: Active
